Measurements published in ChEMBL document CHEMBL4622889, “Antineurodegenerative Labdane Diterpenoid Glycosides from the Twigs of Pinus koraiensis” (J Nat Prod, 2020).

Legend:
BV-2 = assay: Antineuroinflammatory activity against mouse BV2 cells assessed as inhibition of LPS-induced NO production incubated for 24 hrs by Griess assay; assay type: functional, cell-based; settings: BV-2, 24 h
Method in brief: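 BV2 microglia activated with LPS; NO production measured across compound concentrations, IC50 taken as the concentration (μM) giving 50% inhibition of NO production. Means ± SD of three independent experiments.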

[1] = Cytotoxicity against mouse BV2 cells assessed as cell viability at 20 uM by MTT assay relative to control; assay type: cell-based, BV-2; settings: read-out: Activity
Method in brief: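 BV2 cells treated with 20 μM of each compound; viability determined by MTT and expressed as percent. Means ± SD of three independent experiments.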

C6 = assay: Neuroprotective activity in rat C6 cells assessed as NGF secretion at 20 uM incubated for 24 hrs by ELISA relative to control; assay type: functional
Method in brief: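 Compounds applied to C6 glioma cells at 20 μM for 24 h; NGF released into the conditioned medium quantified by ELISA and given as percent of untreated control (100%). 6-Shogaol served as positive control. Means ± SD of three independent experiments.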

[2] = Cytotoxicity against rat C6 cells assessed as cell viability at 20 uM by MTT assay relative to control; assay type: cell-based; settings: read-out: Activity
Method in brief: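 C6 cells exposed to 20 μM of each compound; viability read by MTT and expressed as percent. Means ± SD of three independent experiments.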

Row | IC50 (BV-2) [µM] | SMILES | viability at 20 µM [1] [%] | Activity (C6) [%] | viability at 20 µM [2] [%]
1 | 24.1 | C=C1CC[C@@H]2[C@](C)(CC[C@@H](O)[C@]2(C)C(=O)O[C@@H]2O[C@H](CO)[C@@H](O)[C@H](O)[C@H]2O)[C@H]1CCC1=CCOC1=O | 77.5 | 106.6 | 92.8
2 | 152 | C=C1CC[C@@H]2[C@](C)(CCC[C@]2(C)C(=O)O[C@@H]2O[C@H](CO)[C@@H](O)[C@H](O)[C@H]2O)[C@H]1CC/C(=C/CO)CO | 133 | 105.4 | 86.5
3 | 402 | C[C@]12CCC[C@](C)(C(=O)O[C@@H]3O[C@H](CO)[C@@H](O)[C@H](O)[C@H]3O)[C@@H]1CC[C@@](C)(O)[C@@H]2CCC1=CCOC1=O | 70.4 | 84.5 | 111
4 | 93.2 | C[C@]12CCC[C@](C)(C(=O)O[C@@H]3O[C@H](CO)[C@@H](O)[C@H](O)[C@H]3O)[C@@H]1CC=C(CO)[C@@H]2CCC1=CCOC1=O | 87.7 | 119.4 | 102
5 | 54.1 | C=C1CC[C@@H]2[C@](C)(CCC[C@]2(C)C(=O)O[C@@H]2O[C@H](CO)[C@@H](O)[C@H](O)[C@H]2O)[C@H]1CCC1=CC(=O)OC1 | 107 | 162.7 | 105
6 | 68.8 | C=C1CC[C@@H]2[C@](C)(CC[C@H](O)[C@]2(C)C(=O)O[C@@H]2O[C@H](CO)[C@@H](O)[C@H](O)[C@H]2O)[C@H]1CCC1=CCOC1=O | 91.3 | 134.7 | 98.3
7 | 49.2 | C[C@]12CCC[C@](C)(C(=O)O[C@@H]3O[C@H](CO)[C@@H](O)[C@H](O)[C@H]3O)[C@@H]1CC[C@](C)(O)[C@@H]2CCC1=CCOC1=O | 89.6 | 106.1 | 94.2
8 | 51.6 | C=C1CC[C@@H]2[C@](C)(CCC[C@]2(O)C(=O)O[C@@H]2O[C@H](CO)[C@@H](O)[C@H](O)[C@H]2O)[C@H]1CCC1=CCOC1=O | 80.7 | 98.6 | 76
9 | 65.4 | C=C1CC[C@@H]2[C@](C)(CCC[C@]2(C)C(=O)O[C@@H]2O[C@H](CO)[C@@H](O)[C@H](O)[C@H]2O)[C@H]1CC/C(=C\CO)CO | 135 | 162.3 | 104
10 | 28.8 | CNC(=N)NCCC[C@H](N)C(=O)O [TILARGININE] | 99.2 | – | –
11 | 65.8 | C=C1CC[C@@H]2[C@](C)(CCC[C@]2(C)C(=O)O[C@@H]2O[C@H](CO)[C@@H](O)[C@H](O)[C@H]2O)[C@H]1CCC1=CCOC1=O | 92.1 | 142.4 | 101
12 | 35.7 | C=C1C[C@H](O)[C@@H]2[C@](C)(CCC[C@]2(C)C(=O)O[C@@H]2O[C@H](CO)[C@@H](O)[C@H](O)[C@H]2O)[C@H]1CCC1=CCOC1=O | 99.7 | 128.7 | 101
